Key:
SF-268 = assay: Cytotoxicity against human SF-268 after 48 hrs by MTT assay; assay type: functional, cell-based; details: for IC50: SF-268, 48 h
How it was run: (§1)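 Cells grown in RPMI 1640 with 10% FBS, trypsinized at 70% confluence; 1.0 × 10^4 cells per well cultured 24 h before treatment. Compounds at 100-3.125 µM, vehicle 0.1% DMSO, 48 h exposure; MTT read at 570 nm. IC50 where 100 × (C − T)/(C − B) = 50, derived by LOGIT method; mean ± SD of three independent experiments.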

MCF7 = assay: Cytotoxicity against human MCF7 after 48 hrs by MTT assay; assay type: functional, cell-based; details: for IC50: MCF7, 48 h; how it was run: as §1
HepG2 = assay: (§2) Cytotoxicity against human Hep G2 after 48 hrs by MTT assay; assay type: functional; how it was run: as §1
NCI-H460 = assay: Cytotoxicity against human NCI-H460 after 48 hrs by MTT assay; assay type: functional, cell-based; details: for IC50: NCI-H460, 48 h; how it was run: as §1
[1] = as §2; assay type: functional; details: HepG2, 48 h; how it was run: as §1

Row | Structure (SMILES) | Activity (SF-268) | Activity (MCF7) | Activity (HepG2) | Activity (NCI-H460) | IC50 (SF-268) | IC50 (MCF7) | IC50 [1] | IC50 (NCI-H460)
1 | C[C@@H]1C[C@H](O)[C@@]2(OC1=O)O[C@H]1[C@H](O)[C@H]3[C@@H]4CC[C@H]5C[C@@H](O[C@@H]6O[C@H](CO)[C@H](O[C@@H]7O[C@H](CO)[C@@H](O)[C@H](O[C@@H]8OC[C@@H](O)[C@H](O)[C@H]8O)[C@H]7O[C@@H]7OC[C@H](O)[C@H](O)[C@H]7O)[C@H](O)[C@H]6O[C@@H]6O[C@@H](C)[C@H](O)[C@@H](O)[C@H]6O)CC[C@]5(C)[C@H]4CC[C@]3(C)[C@H]1[C@@H]2C | Not toxic | Not toxic | Not toxic | Not toxic | – | – | – | –
2 | CC[C@@]1(O)C(=O)OCc2c1cc1n(c2=O)Cc2cc3cc(O)ccc3nc2-1 [HYDROXYCAMPTOTHECIN] | – | – | – | – | 29.9 µM | 19.1 µM | 6.49 µM | 38.6 µM
3 | C[C@@H]1C[C@H](O)[C@@]2(OC1=O)O[C@H]1C[C@H]3[C@@H]4CC[C@H]5C[C@@H](O[C@@H]6O[C@H](CO)[C@H](O[C@@H]7O[C@H](CO)[C@@H](O)[C@H](O[C@@H]8OC[C@@H](O)[C@H](O)[C@H]8O)[C@H]7O[C@@H]7OC[C@H](O)[C@H](O)[C@H]7O)[C@H](O)[C@H]6O[C@@H]6O[C@@H](C)[C@H](O)[C@@H](O)[C@H]6O)CC[C@]5(C)[C@H]4CC[C@]3(C)[C@H]1[C@@H]2C | Not toxic | Not toxic | Not toxic | Not toxic | – | – | – | –
4 | C[C@@H]1C[C@H](O)[C@@]2(OC1=O)O[C@H]1[C@H](O)[C@H]3[C@@H]4CC[C@H]5C[C@@H](O[C@@H]6O[C@H](CO)[C@H](O[C@@H]7O[C@H](CO)[C@@H](O)[C@H](O[C@@H]8O[C@H](CO)[C@@H](O)[C@H](O)[C@H]8O)[C@H]7O[C@@H]7O[C@H](CO)[C@@H](O)[C@H](O)[C@H]7O)[C@H](O)[C@H]6O)CC[C@]5(C)[C@H]4CC[C@]3(C)[C@H]1[C@@H]2C | Not toxic | Not toxic | Not toxic | Not toxic | – | – | – | –
5 | C[C@@H]1CC[C@@]2(OC1)O[C@H]1C[C@H]3[C@@H]4CC=C5C[C@@H](O[C@@H]6O[C@H](CO)[C@@H](O[C@@H]7O[C@@H](C)[C@H](O)[C@@H](O)[C@H]7O[C@@H]7O[C@H](CO)[C@@H](O)[C@H](O)[C@H]7O)[C@H](O)[C@H]6O[C@@H]6O[C@@H](C)[C@H](O)[C@@H](O)[C@H]6O)CC[C@]5(C)[C@H]4CC[C@]3(C)[C@@]1(O)[C@@H]2C | Not toxic | Not toxic | Not toxic | Not toxic | – | – | – | –
6 | C[C@@H]1CC[C@@]2(OC1)O[C@H]1[C@H](O)[C@H]3[C@@H]4CC[C@H]5C[C@@H](O[C@@H]6O[C@H](CO)[C@H](O[C@@H]7O[C@H](CO)[C@@H](O)[C@H](O[C@@H]8OC[C@@H](O)[C@H](O)[C@H]8O)[C@H]7O[C@@H]7O[C@H](CO)[C@@H](O)[C@H](O)[C@H]7O)[C@H](O)[C@H]6O)CC[C@]5(C)[C@H]4CC[C@]3(C)[C@H]1[C@@H]2C | Not toxic | Not toxic | Not toxic | Not toxic | – | – | – | –
7 | C[C@@H]1CC[C@@]2(OC1)O[C@H]1C[C@H]3[C@@H]4CC[C@H]5C[C@@H](O[C@@H]6O[C@H](CO)[C@H](O[C@@H]7O[C@H](CO)[C@@H](O)[C@H](O[C@@H]8OC[C@@H](O)[C@H](O)[C@H]8O)[C@H]7O[C@@H]7O[C@H](CO)[C@@H](O)[C@H](O)[C@H]7O)[C@H](O)[C@H]6O)CC[C@]5(C)[C@H]4CC[C@]3(C)[C@H]1[C@@H]2C [DEGALACTOTIGONIN] | – | – | – | – | 3.19 µM | 1.57 µM | 0.25 µM | 4.49 µM
8 | C[C@H]1CO[C@@]2(O[C@H]3C[C@H]4[C@@H]5CC[C@H]6C[C@@H](O[C@@H]7O[C@H](CO)[C@H](O[C@@H]8O[C@H](CO)[C@@H](O)[C@H](O[C@@H]9OC[C@@H](O)[C@H](O)[C@H]9O)[C@H]8O[C@@H]8O[C@H](CO)[C@@H](O)[C@H](O)[C@H]8O)[C@H](O)[C@H]7O)CC[C@]6(C)[C@H]5CC[C@]4(C)[C@H]3[C@@H]2C)[C@@H](O[C@@H]2O[C@H](CO)[C@@H](O)[C@H](O)[C@H]2O)C1 | Not toxic | Not toxic | Not toxic | Not toxic | – | – | – | –

Reference: ChEMBL document CHEMBL1158036, “Steroidal saponins from Solanum nigrum” (J Nat Prod, 2006)
